Shown are actives, neighbours in structure and some others; about 2.2% of the full set was active somewhere.
PGC1a acetyl inh: lowers PGC1a acetylation signal in U2OS cells | 350,000 tested, 0.17% active | AID 651687 | inhibition, % at 15.6 µM | AlphaScreen anti-acetyl-lysine; with virally co-expressed GCN5 acetyltransferase;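 active means every replicate shows inhibition of at least 40%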
ERAP1 inh: ERAP1 (human) enzyme inhibition. 340,000 tested, 0.15% active. recombinant ERAP1, Leu-AMC fluorescence, 60 min. Q9NZ08. inhibition, % at 10.7 µM;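 active means mean replicate inhibition of at least 30%, or all replicates individually reaching that 30% level; inactive means mean below 30% and not every replicate reaching it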
SIRT5 inh: sirtuin-5 (human) deacylase inhibition; 330,000 tested, 1.1% active; inhibition, % at 15 µM; AID 652115; Q9NXA8; Purified SirT5, succinyl-peptide AMC, trypsin-coupled fluorescence; in the data active means inhibition above about 15%
Target sequence (Q9NXA8 whole entry, looked up): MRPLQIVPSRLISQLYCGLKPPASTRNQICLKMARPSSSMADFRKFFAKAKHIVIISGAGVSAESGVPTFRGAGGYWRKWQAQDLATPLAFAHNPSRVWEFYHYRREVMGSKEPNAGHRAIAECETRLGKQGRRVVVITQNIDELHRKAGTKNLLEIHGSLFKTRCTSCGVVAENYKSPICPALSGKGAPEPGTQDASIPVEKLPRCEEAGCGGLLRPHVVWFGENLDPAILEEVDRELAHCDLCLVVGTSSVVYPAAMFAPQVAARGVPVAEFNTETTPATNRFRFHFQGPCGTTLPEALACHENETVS
FGF22 binding: shifts melting point of recombinant human FGF22 | activity (Tm shift, normalised), % at 9.99 µM | 340,000 tested, 1.5% active | recombinant FGF22 thermal shift, SYPRO orange fluorescence; percent of sucrose octasulfate shift, DMSO zero | Q9HCT0 | AID 651658;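 active means mean Tm shift, scaled 0 neutral to 100 positive control, at about 1.3% or above, every replicate too, limit read from the data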
Target sequence (Q9HCT0 whole entry, looked up): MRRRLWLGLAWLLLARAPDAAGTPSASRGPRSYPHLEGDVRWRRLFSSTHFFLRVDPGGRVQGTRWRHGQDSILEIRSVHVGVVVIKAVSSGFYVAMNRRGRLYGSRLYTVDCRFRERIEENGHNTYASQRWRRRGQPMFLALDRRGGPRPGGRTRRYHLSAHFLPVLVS
FN deposition inh: fibronectin deposition inhibition; AH1F fibroblasts, Alexa488-fibronectin deposition fluorescence, overnight; inhibition, % at 12.6 µM; 350,000 tested, 0.086% active; AID 743247;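 active means mean inhibition across replicates of 30% or more, regardless of how many single replicates reach that level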
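Material: AH1F fibroblasts assembling fluorescent fibronectin matrix; amount: 10000 AH1F cells/well; medium: DMEM, 2% serum; reagent: Alexa488-fibronectin, 24 nM final in well; dosing: single compound dose, delivered by pin transfer; incubation: 1 h adhesion, overnight exposure; detection: fluorescence after three HBSS washes, excitation 485 nm, emission 525 nm; measure: fibronectin deposition inhibition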
Each line names hits and unclear results; the compound was inactive in the other large screens.

O=C(c1cccc(F)c1)N1C[C@H]2[C@@H](c3ccccc31)[C@H](CO)N2C(=O)C1CCCCC1	none (no result: FGF22 binding, FN deposition inh)
C[C@@H]1CN([C@@H](C)CO)C(=O)c2c(c3ccccc3n2C)-c2ccccc2CO[C@@H]1CN(C)Cc1cccc2c1OCCCO2	SIRT5 inh 25
CCN(CC(=O)Nc1ccccc1C(F)(F)F)C(=O)c1ccc2c(=O)n3c(nc2c1)CCC3	SIRT5 inh 22.2
CCOc1ccc(OCCCC(=O)N2CCN(S(=O)(=O)c3ccc(Cl)cc3)CC2)cc1	ERAP1 inh 32 (no result: PGC1a acetyl inh)
C/C(=N\N1CCN(C)CC1)c1ccc(OC(F)F)cc1	FGF22 binding 42.9
Cc1oncc1-c1csc(-c2ccccc2Cl)n1	none
C[C@@H]1CN([C@H](C)CO)C(=O)Cc2cc(NS(=O)(=O)c3ccc(F)cc3)ccc2O[C@@H]1CN(C)C	none (no result: FGF22 binding, FN deposition inh)
C[C@@H]1CN([C@@H](C)CO)C(=O)c2cc(-c3ccc(F)cc3)cnc2O[C@H]1CN(C)Cc1cncnc1	none
O=C(CC1CC1)N1CC2(C1)[C@H](c1ccccc1)[C@H](CO)N2C(=O)C1CCOCC1	none (no result: FN deposition inh)
Cc1cc(C(=O)NNC(=O)/C=C/c2ccccc2Cl)c(C)o1	none
CC1(C)Cc2ccccc2C(C(Cc2ccccc2)C(N)=O)=N1 (stereo not given)	FGF22 binding 43.0 (no result: PGC1a acetyl inh)
Cc1noc(C)c1NC(=O)Nc1cccc2c1O[C@@H](CN(C)Cc1ccc(Oc3ccccc3)cc1)[C@@H](C)CN([C@@H](C)CO)C2=O	none
Fc1ccc(NC(=S)NCCc2ccccn2)cc1	FGF22 binding 44 (no result: PGC1a acetyl inh)
COCC(C)n1c(C)cc(C(=O)COC(=O)CCc2nc3ccccc3c(=O)[nH]2)c1C (stereo not given)	SIRT5 inh 20
C[C@@H]1CN([C@H](C)CO)C(=O)c2cccc(NS(=O)(=O)c3cccs3)c2O[C@@H]1CN(C)S(=O)(=O)c1ccc(F)cc1	none (no result: FN deposition inh)
COc1ccccc1C/C(N)=N/OC(=O)/C=C/c1ccccc1	FGF22 binding 43.3 (no result: PGC1a acetyl inh)
C[C@H](CO)N1C[C@H](C)[C@H](CN(C)CC2CC2)Oc2cc(C#CC3CC3)ccc2S1(=O)=O	none
O=C(O)[C@H]1CCCN1C(=O)c1ccccc1N1C(=O)[C@@H]2Cc3c([nH]c4ccccc34)C(c3cccc(Cl)c3)N2C1=O (stereo not given in full)	none (no result: FN deposition inh)
O=C(OCc1cnc(Cl)s1)c1ccccc1Cl	none (no result: ERAP1 inh, SIRT5 inh, FGF22 binding, FN deposition inh)
COCCN(C(=O)/C=C/c1ccccc1)c1c(N)n(Cc2ccccc2)c(=O)[nH]c1=O	FGF22 binding 43
C[C@H]1CN([C@@H](C)CO)C(=O)c2ccccc2-c2ccccc2CO[C@H]1CN(C)S(=O)(=O)c1ccc(C#N)cc1	none
C[C@@H]1CN([C@@H](C)CO)C(=O)c2cc(NC(=O)c3ccncc3)ccc2O[C@@H]1CN(C)S(=O)(=O)c1ccc(F)cc1	none
C[C@H](CO)N1C[C@H](C)[C@H](CN(C)Cc2ccccc2)Oc2cc(C#CCN(C)C)ccc2S1(=O)=O	none (no result: FN deposition inh)
C[C@@H]1CCCCO[C@@H](CN(C)S(=O)(=O)c2ccc(Cl)cc2)[C@@H](C)CN([C@H](C)CO)C(=O)c2cc(NS(=O)(=O)c3ccc(F)cc3)ccc2O1	SIRT5 inh 15
C[C@H]1CN([C@@H](C)CO)C(=O)c2cc(C#CCN(C)C)cnc2O[C@H]1CN(C)Cc1ccncc1	none
O=C(N[C@H]1C=C[C@@H](CC(=O)N2CCOCC2)O[C@@H]1CO)c1ccc2c(c1)OCO2	none (no result: FN deposition inh)
OCCN(CC(O)COc1ccccc1)CC(O)Cn1ccc2ccccc21 (stereo not given)	none (no result: FN deposition inh)
COc1cc2c3nnc(-c4ccccc4)c-3cn(Cc3ccc(F)cc3)c2cc1OC	FGF22 binding 43.8 (no result: PGC1a acetyl inh)
C[C@H](CO)N1C[C@H](C)[C@@H](CN(C)CC2CC2)OCCCC[C@H](C)Oc2ccc(NC(=O)CCCCCC(=O)Nc3ccccc3N)cc2C1=O	none (no result: ERAP1 inh, SIRT5 inh)
COC(=O)[C@H]1[C@H](CO)[C@H]2Cn3c(ccc(-c4ccncc4)c3=O)[C@H]2N1Cc1ccccc1F	ERAP1 inh 30
Cc1noc(C)c1NC(=O)N(C)C[C@@H]1OCCCC[C@@H](C)Oc2ccc(NS(C)(=O)=O)cc2C(=O)N([C@H](C)CO)C[C@@H]1C	none (no result: ERAP1 inh, SIRT5 inh, FN deposition inh)
O=S(=O)(CCN1CCCCC1)CCS(=O)(=O)CCN1CCCCC1	FGF22 binding 44 (no result: SIRT5 inh)
C[C@H](CO)N1C[C@H](C)[C@@H](CN(C)C(=O)CN(C)C)Oc2ncc(-c3ccc(C(=O)N(C)C)cc3)cc2C1=O	none (no result: FN deposition inh)
CN(C)c1ccc(CN(C(=O)/C=C/c2ccco2)C2CCS(=O)(=O)C2)cc1 (stereo not given)	none (no result: ERAP1 inh)
CN1CCN(c2ccc(NC(=O)c3ccc(Br)o3)cc2)CC1	none (no result: PGC1a acetyl inh)
C[C@@H]1CN([C@@H](C)CO)S(=O)(=O)c2ccc(/C=C/c3ccccc3)cc2O[C@H]1CN(C)Cc1ccc(C(=O)O)cc1	SIRT5 inh inconclusive (no result: FN deposition inh)
CC(C)C1Nc2ccc(C(=O)O)cc2C2C=CCC21 (stereo not given)	SIRT5 inh 23 (no result: PGC1a acetyl inh, FGF22 binding)
COc1ccc(S(=O)(=O)Nc2ccc3c(c2)CC(=O)N([C@@H](C)CO)C[C@H](C)[C@H](CN(C)CC2CC2)O3)cc1	none (no result: ERAP1 inh, SIRT5 inh, FGF22 binding)
O=C(NCC[C@H]1CC[C@H](NC(=O)c2cnccn2)[C@@H](CO)O1)Nc1ccc(Cl)cc1	none (no result: FN deposition inh)
O=C(Nc1ccc(N2CCN(C(=O)c3cccs3)CC2)cc1)c1cccnc1	FGF22 binding 43.1 (no result: PGC1a acetyl inh)
C[C@@H]1CN([C@@H](C)CO)C(=O)c2cc(-c3cccc(F)c3)cnc2O[C@H]1CN(C)C(=O)Nc1cc(F)ccc1F	SIRT5 inh 23.2
O=C(/C=C/c1ccco1)N(Cc1ccc(Cl)cc1)C1CCS(=O)(=O)C1 (stereo not given)	SIRT5 inh 57.1 (no result: PGC1a acetyl inh, ERAP1 inh)
CC(C)(C)OC(=O)NCCCCCc1cn([C@@H](CO)C(=O)NCCCCCCCCCCC(=O)N2CCN(C(=O)OC(C)(C)C)CC2)nn1	FGF22 binding 1.3 (no result: PGC1a acetyl inh)
CC(C)C(NC(=O)CCNC(=O)c1ccc([N+](=O)[O-])cc1)c1nc2ccccc2[nH]1 (stereo not given)	ERAP1 inh 67.0
C[C@H]1CN([C@@H](C)CO)S(=O)(=O)c2ccc(-c3cccc(F)c3)cc2O[C@H]1CN(C)S(=O)(=O)c1ccc(F)cc1	SIRT5 inh 20
CCCn1c(N)c(Sc2ccc(C)cc2)c(=O)n(CCC)c1=O	FGF22 binding 43
Cc1cccc(NC(=O)COC(=O)c2ccccc2SCC(=O)N2CCCC2)c1	FGF22 binding 28.3
C[C@H]1CN([C@@H](C)CO)S(=O)(=O)c2ccc(-c3cccc(C#N)c3)cc2O[C@@H]1CN(C)C(=O)C1CC1	none
Cc1ccc(NC(=O)c2ccc(-n3cccn3)nc2)cc1	none
C[C@H]1CN([C@@H](C)CO)S(=O)(=O)c2ccc(-c3cccnc3)cc2O[C@@H]1CN(C)CC1CCOCC1	none (no result: FN deposition inh)
C=CCC[C@@H](Cc1ccc(F)cc1)C(=O)OC[C@@H](C)NC(=O)[C@@H](CC=C)CC(=O)N[C@H](CO)Cc1ccccc1	FGF22 binding 1.4
Cc1nn(C)c2c1NC(=O)CS2	FGF22 binding 43.0 (no result: SIRT5 inh)
O=C(Nc1ccccc1N1CCCC1)c1ccc(Br)o1	none (no result: ERAP1 inh, SIRT5 inh, FGF22 binding)
COc1ccc(-n2c(O)c(/C=C3\C=Nc4ccccc43)c(=O)[nH]c2=O)cc1	SIRT5 inh 39
C[C@@H]1CN([C@H](C)CO)C(=O)c2c(c3ccccc3n2C)-c2ccccc2CO[C@H]1CN(C)Cc1cccc2c1OCCCO2	SIRT5 inh 23

Source: PubChem BioAssay
